By T/C is commonly meant the result in the treated group divided by that in the control group, in per cent.

This is an account of results in ChEMBL document CHEMBL1122296, “Plasmin-activated prodrugs for cancer chemotherapy. 2. Synthesis and biological activity of peptidyl derivatives of doxorubicin” (1983).

What all share (format): functional
For assay [1], the species on record is Gallus gallus. Description: Inhibitory activity against the [3H]thymidine incorporation into DNA of Rous Sarcoma virus transformed chicken embryo fibroblasts at 24 hr of treatment. The settings on record: read-out: ED50 (the source's name). A general note: Incorporation of labelled thymidine or its analogues reports DNA synthesis.
Assay [2] has as its system Mus musculus. Description: Median survival of treated/ control animals (%T/C) was determined by in vivo antitumor activity against the B16 melanoma cell line at a dose of 5 mg/kg administered intraperitoneally on day 5. The note with it: route intraperitoneal. An outline of the steps:
(§1)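 Murine B16 melanoma implanted intraperitoneally in mice. Drug given intraperitoneally on days 5, 9 and 13 after implantation, with dose expressed as doxorubicin equivalents. Read-out is %T/C, the median survival of treated animals over that of untreated controls.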

A short description of assay [3]: Degree of improvement in the selective cytotoxicity of the prodrug (drug 10) to that of the parent drug (drug 1) at 5 hr of treatment; Value is measured as 5.8 times.
Assay [4] is described as follows: Degree of improvement in the selective cytotoxicity of the prodrug (drug 10) to that of the parent drug (drug 1) at 24 hr of treatment; Value is measured as 6.8 times.
The nature of assay [5]: Selectivity index between the ED50 value for normal cells to that of transformed chicken embryo fibroblast cells at 5 hr of treatment.
In assay [6] the test system is Mus musculus. The experiment in a line: Median survival of treated/ control animals (%T/C) was determined by in vivo antitumor activity against the B16 melanoma cell line at a dose of 45 mg/kg administered intraperitoneally on day 5. The settings on record: route intraperitoneal. The gist of the method: as §1
The species entered for assay [7] is Gallus gallus. The experiment in a line: Inhibitory activity against the [3H]thymidine incorporation into DNA of Rous Sarcoma virus transformed chicken embryo fibroblasts at 5 hr of treatment. The note with it: read-out: ED50 (the source's name).
The test system of assay [8] is Mus musculus. The experiment in a line: Median survival of treated/ control animals (%T/C) was determined by in vivo antitumor activity against the B16 melanoma cell line at a dose of 75 mg/kg administered intraperitoneally on day 5. The settings on record: route intraperitoneal. An outline of the steps:
as §1

The species entered for assay [9] is Gallus gallus. The experiment in a line: Inhibitory activity against the [3H]thymidine incorporation into DNA of normal chicken embryo fibroblasts at 24 hr of treatment. The settings on record: read-out: ED50 (the source's name).
Assay [10] deals with Mus musculus. Description: Median survival of treated/ control animals (%T/C) was determined by in vivo antitumor activity against the B16 melanoma cell line at a dose of 30 mg/kg administered intraperitoneally on day 5. The note with it: route intraperitoneal. The gist of the method: as §1
Assay [11] concerns Mus musculus. The experiment in a line: Median survival of treated/ control animals (%T/C) was determined by in vivo antitumor activity against the B16 melanoma cell line at a dose of 15 mg/kg administered intraperitoneally on day 5. The settings on record: route intraperitoneal. An outline of the steps: as §1
The subject of assay [12] is Mus musculus. Description: Median survival of treated/ control animals (%T/C) was determined by in vivo antitumor activity against the B16 melanoma cell line at a dose of 60 mg/kg administered intraperitoneally on day 5. The note with it: route intraperitoneal. An outline of the steps:
as §1

Assay [13] is filed under the species Gallus gallus. Description: Inhibitory activity against the [3H]-thymidine incorporation into DNA of normal chicken embryo fibroblasts at 5 hr of treatment. The settings on record: read-out: ED50 (the source's name).
Assay [14] in a line: Selectivity index between the ED50 value for normal cells to that of transformed chicken embryo fibroblast cells at 24 hr of treatment.
Assay [15] relates to Mus musculus. Description: Median survival of treated/ control animals (%T/C) was determined by in vivo antitumor activity against the B16 melanoma cell line at a dose of 6 mg/kg administered intraperitoneally on day 5. The settings on record: route intraperitoneal. An outline of the steps:
as §1

The subject of assay [16] is Mus musculus. The experiment in a line: Median survival of treated/ control animals (%T/C) was determined by in vivo antitumor activity against the B16 melanoma cell line at a dose of 9 mg/kg administered intraperitoneally on day 5. The settings on record: route intraperitoneal. An outline of the steps: as §1
Assay [17] concerns Mus musculus. The experiment in a line: Median survival of treated/ control animals (%T/C) was determined by in vivo antitumor activity against the B16 melanoma cell line at a dose of 12 mg/kg administered intraperitoneally on day 5. The settings on record: route intraperitoneal. An outline of the steps: as §1
Assay [18] deals with Mus musculus. The experiment in a line: Median survival of treated/ control animals (%T/C) was determined by in vivo antitumor activity against the B16 melanoma cell line at a dose of 1 mg/kg administered intraperitoneally on day 5. The note with it: route intraperitoneal. An outline of the steps:
as §1

The test system of assay [19] is Mus musculus. The experiment in a line: Median survival of treated/ control animals (%T/C) was determined by in vivo antitumor activity against the B16 melanoma cell line at a dose of 3 mg/kg administered intraperitoneally on day 5. The settings on record: route intraperitoneal. The gist of the method: as §1

Turning to `COc1cccc2c1C(=O)c1c(O)c3c(c(O)c1C2=O)C[C@@](O)(C(=O)CO)C[C@@H]3OC1CC(NC(=O)[C@H](CCCCN)NC(=O)[C@H](CC(C)C)NC(=O)[C@H](N)C(C)C)C(O)C(C)O1` (stereo partly specified), the EC50 in the assay listed under Gallus gallus [1] amounted to 800 nM; in the assay listed under Gallus gallus [7], 26000 nM; in the assay filed under Gallus gallus [9] it was 3000 nM; in the assay filed under Gallus gallus [13], 54000 nM. Besides, the T/C was 105% in the assay with Mus musculus [2]; 105% in the assay with Mus musculus [6]; 121% with Mus musculus [8]; 97% with Mus musculus [10]; 103% in the assay on Mus musculus [11]; 113% in the assay on Mus musculus [12]. Moreover, the Improvement in [3] came to 5.8; in assay [4], 6.8. Further, the Selectivity index in assay [5] came out at 2.1; in assay [14], 3.8.

Regarding `COc1cccc2c1C(=O)c1c(O)c3c(c(O)c1C2=O)C[C@@](O)(C(=O)CO)C[C@@H]3OC1CC(NC(=O)[C@H](CCCCN)NC(=O)[C@H](CC(C)C)NC(=O)[C@@H](NC(=O)OC(C)(C)C)C(C)C)C(O)C(C)O1.Cl` (stereo partly specified), the T/C with Mus musculus [2] is listed as 105%; with Mus musculus [10], 110%; with Mus musculus [11], 100%; with Mus musculus [12], 100%.

On to `COc1cccc2c1C(=O)c1c(O)c3c(c(O)c1C2=O)C[C@@](O)(C(=O)CO)C[C@@H]3O[C@H]1C[C@H](N)[C@H](O)[C@H](C)O1` [DOXORUBICIN], for which the EC50 in the assay filed under Gallus gallus [1] was found to be 180 nM; in the assay filed under Gallus gallus [7], 2500 nM; in the assay filed under Gallus gallus [9] it was 100 nM; in the assay listed under Gallus gallus [13] it was 900 nM. Besides, the results for the Improvement in [3] and in assay [4] were 5.8 and 6.8, respectively. In addition, the T/C with Mus musculus [15] was 158%; in the assay with Mus musculus [16], 90%; in the assay on Mus musculus [17], 68%; in the assay with Mus musculus [18], 111%; in the assay on Mus musculus [19] it was 137%. Further, the Selectivity index in [5] was determined as 0.36; in assay [14] it was 0.56.
